From ChEMBL document CHEMBL5303300, “EUbOPEN Chemogenomics Library - Multiplex” (2023)
Where “and” joins values, the source holds several entries; their conditions need not be identical. Identical values can stand only once.

How the values were obtained:
U2OS = assay: Multiplex assay against U2OS; format: toxicity, cell-based; conditions: human, number of replicates 2
How it was run: (§1)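 Values for tubulin, mitochondrial-mass and membrane-permeability phenotypes are per cents of cells with healthy nuclei. These cells were identified by CellPathfinder machine-learning gating of live cells that had been stained at seeding with Hoechst33342, BioTracker Green Microtubule Cytoskeleton Dye, MitoTracker Red and Annexin V Alexa Fluor 680 and imaged on a CQ1 microscope at 37°C and 5% CO2 after compound addition. The gating first set Hoechst high-intensity objects apart from normal cells, then split normal cells into healthy, pyknosed or fragmented nuclei, and pyknosed cells into mitotic or apoptotic.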

Fibroblast = assay: Multiplex assay against human fibroblast; format: toxicity, cell-based; conditions: number of replicates 2; how it was run: as §1
[1] = 24 h, 10 µM, compound concentration 10 uM
[2] = 48 h, 1 µM, compound concentration 1 uM
[3] = 48 h, 10 µM, compound concentration 10 uM
[4] = 12 h, 1 µM, compound concentration 1 uM
[5] = 12 h, 10 µM, compound concentration 10 uM
[6] = 24 h, 1 µM, compound concentration 1 uM

What does the source list for `CN(C)CCCNc1ccnc(Nc2cccc(Cl)c2)n1`?
Population Apoptotic (%) (U2OS; [1]): 38% and 33%; Population Fragmented Nuclei (%) (U2OS; [1]): 14% and 22%; Population Healthy Nuclei (%) (U2OS; [1]): 67% and 54%; Population Hoechst High Intensity Objects (%) (U2OS; [1]): 0%; Population Membrane Permeable-Phenotype (%) (U2OS; [1]): 2% and 6%; Population Mitochondria Different-Phenotype (%) (U2OS; [1]): 6% and 3%; Population Mitotic Cells (%) (U2OS; [1]): 61% and 66%; Population Normal (%) (U2OS; [1]): 100%; Population Pyknosed Nuclei (%) (U2OS; [1]): 18% and 22%; Population Tubulin-Different-Phenotype (%) (U2OS; [1]): 64% and 48%; Population Apoptotic (%) (U2OS; [2]): 70% and 78%; Population Fragmented Nuclei (%) (U2OS; [2]): 5% and 3%; Population Healthy Nuclei (%) (U2OS; [2]): 81% and 89%; Population Hoechst High Intensity Objects (%) (U2OS; [2]): 0%; Population Membrane Permeable-Phenotype (%) (U2OS; [2]): 0% and 1%; Population Mitochondria Different-Phenotype (%) (U2OS; [2]): 0%; Population Mitotic Cells (%) (U2OS; [2]): 30% and 21%; Population Normal (%) (U2OS; [2]): 100% and 99%; Population Pyknosed Nuclei (%) (U2OS; [2]): 13% and 7%; Population Tubulin-Different-Phenotype (%) (U2OS; [2]): 56% and 80%; Population Apoptotic (%) (U2OS; [3]): 94% and 73%; Population Fragmented Nuclei (%) (U2OS; [3]): 15% and 14%; Population Healthy Nuclei (%) (U2OS; [3]): 47% and 50%; Population Hoechst High Intensity Objects (%) (U2OS; [3]): 3% and 1%; Population Membrane Permeable-Phenotype (%) (U2OS; [3]): 12% and 5%; Population Mitochondria Different-Phenotype (%) (U2OS; [3]): 4% and 5%; Population Normal (%) (U2OS; [3]): 96% and 98%; Population Pyknosed Nuclei (%) (U2OS; [3]): 37% and 34%; Population Tubulin-Different-Phenotype (%) (U2OS; [3]): 62% and 67%; Population Apoptotic (%) (Fibroblast; [4]): 13% and 30%; Population Fragmented Nuclei (%) (Fibroblast; [4]): 9% and 15%; Population Healthy Nuclei (%) (Fibroblast; [4]): 76% and 67%; Population Hoechst High Intensity Objects (%) (Fibroblast; [4]): 0%; Population Membrane Permeable-Phenotype (%) (Fibroblast; [4]): 4%; Population Mitochondria Different-Phenotype (%) (Fibroblast; [4]): 1%; Population Mitotic Cells (%) (Fibroblast; [4]): 86% and 70%; Population Normal (%) (Fibroblast; [4]): 99% and 100%; Population Pyknosed Nuclei (%) (Fibroblast; [4]): 14% and 16%; Population Tubulin-Different-Phenotype (%) (Fibroblast; [4]): 14% and 10%; Total Cell Count (Fibroblast; [4]): 249 and 301; Population Apoptotic (%) (Fibroblast; [5]): 36% and 44%; Population Fragmented Nuclei (%) (Fibroblast; [5]): 23% and 18%; Population Healthy Nuclei (%) (Fibroblast; [5]): 65% and 70%; Population Hoechst High Intensity Objects (%) (Fibroblast; [5]): 0%; Population Membrane Permeable-Phenotype (%) (Fibroblast; [5]): 6% and 3%; Population Mitochondria Different-Phenotype (%) (Fibroblast; [5]): 2% and 1%; Population Mitotic Cells (%) (Fibroblast; [5]): 63% and 55%; Population Normal (%) (Fibroblast; [5]): 99%; Population Pyknosed Nuclei (%) (Fibroblast; [5]): 10% and 11%; Population Tubulin-Different-Phenotype (%) (Fibroblast; [5]): 32% and 19%; Total Cell Count (Fibroblast; [5]): 277 and 316; Population Apoptotic (%) (Fibroblast; [6]): 35% and 40%; Population Fragmented Nuclei (%) (Fibroblast; [6]): 13% and 19%; Population Healthy Nuclei (%) (Fibroblast; [6]): 73% and 66%; Population Hoechst High Intensity Objects (%) (Fibroblast; [6]): 0%; Population Membrane Permeable-Phenotype (%) (Fibroblast; [6]): 4%; Population Mitochondria Different-Phenotype (%) (Fibroblast; [6]): 0% and 2%; Population Mitotic Cells (%) (Fibroblast; [6]): 64% and 59%; Population Normal (%) (Fibroblast; [6]): 100% and 99%; Population Pyknosed Nuclei (%) (Fibroblast; [6]): 13% and 14%; Population Tubulin-Different-Phenotype (%) (Fibroblast; [6]): 14% and 13%; Total Cell Count (Fibroblast; [6]): 284 and 321; Population Apoptotic (%) (Fibroblast; [1]): 30% and 31%; Population Fragmented Nuclei (%) (Fibroblast; [1]): 18% and 13%; Population Healthy Nuclei (%) (Fibroblast; [1]): 61% and 66%; Population Hoechst High Intensity Objects (%) (Fibroblast; [1]): 1% and 2%; Population Membrane Permeable-Phenotype (%) (Fibroblast; [1]): 4% and 3%; Population Mitochondria Different-Phenotype (%) (Fibroblast; [1]): 3% and 0%; Population Mitotic Cells (%) (Fibroblast; [1]): 69% and 68%; Population Normal (%) (Fibroblast; [1]): 98% and 97%; Population Pyknosed Nuclei (%) (Fibroblast; [1]): 20% and 19%; Population Tubulin-Different-Phenotype (%) (Fibroblast; [1]): 32% and 17%; Total Cell Count (Fibroblast; [1]): 319 and 392; Population Apoptotic (%) (Fibroblast; [2]): 56% and 66%; Population Fragmented Nuclei (%) (Fibroblast; [2]): 18% and 25%; Population Healthy Nuclei (%) (Fibroblast; [2]): 70% and 65%; Population Hoechst High Intensity Objects (%) (Fibroblast; [2]): 0%; Population Membrane Permeable-Phenotype (%) (Fibroblast; [2]): 3% and 1%; Population Mitochondria Different-Phenotype (%) (Fibroblast; [2]): 0%; Population Mitotic Cells (%) (Fibroblast; [2]): 43% and 33%; Population Normal (%) (Fibroblast; [2]): 99%; Population Pyknosed Nuclei (%) (Fibroblast; [2]): 10% and 9%; Population Tubulin-Different-Phenotype (%) (Fibroblast; [2]): 12% and 5%; Total Cell Count (Fibroblast; [2]): 314 and 360; Population Apoptotic (%) (Fibroblast; [3]): 22% and 29%; Population Fragmented Nuclei (%) (Fibroblast; [3]): 17% and 16%; Population Healthy Nuclei (%) (Fibroblast; [3]): 66% and 70%; Population Hoechst High Intensity Objects (%) (Fibroblast; [3]): 6%; Population Membrane Permeable-Phenotype (%) (Fibroblast; [3]): 3% and 2%; Population Mitochondria Different-Phenotype (%) (Fibroblast; [3]): 2% and 0%; Population Mitotic Cells (%) (Fibroblast; [3]): 77% and 70%; Population Normal (%) (Fibroblast; [3]): 93%; Population Pyknosed Nuclei (%) (Fibroblast; [3]): 16% and 13%; Population Tubulin-Different-Phenotype (%) (Fibroblast; [3]): 33% and 16%; Total Cell Count (Fibroblast; [3]): 391 and 463
